Assay outcomes from PubChem BioAssay.
PGC1a acetyl inh: PGC1a acetylation modulation, inhibitor mode. 350,000 tested, 0.17% active. inhibition, % at 15.6 µM. U2OS PGC1a acetylation, AlphaScreen anti-acetyl-lysine; with virally co-expressed GCN5 acetyltransferase;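 active = every replicate shows inhibition of at least 40%; inconclusive = mean inhibition at least 40% but some replicate below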;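 also: 0% = neutral control wells and 100% = positive control wells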
HIV Env fusion: inhibitors of HIV Env-mediated cell fusion; HeLa-JRFL Env/CEM21 cell fusion, luciferase; inhibition, % at 12.3 µM; 360,000 tested, 1.1% active; AID 651610;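 active = mean replicate inhibition score of at least 50 and every replicate individually at or above 50; inconclusive = only one of the two criteria met; inactive = mean below 50 and not all replicates reaching 50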;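 also: 0% = plate neutral controls and 100% = maraviroc near 300 nM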
PglD DTNB: blocks C. jejuni PglD acetyltransferase activity. purified PglD enzyme, DTNB colorimetric CoA detection. inhibition, % at 12.5 µM. 360,000 tested, 0.098% active. AID 602405; in the data active = inhibition above about 16%, passing the limit was not always enough; inconclusive = no clear call, values can overlap the other calls
rRNA inh HTS: inhibitors of bacterial rRNA selective over humanized ribosomes. E. coli WT GFP vs humanized-ribosome RFP mutants, fluorescence, 24 h; stronger effect = lower value; DMSO median 0, no signal -100. 350,000 tested, 1.6% active. GFP signal change (wild-type ribosome), % (concentration not given with the values). AID 720706;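 active = significant combined selectivity score with lowered wild-type GFP, culture density cut under 30%, mutant RFP and density less affected; inactive = any of these conditions unmet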
FN deposition inh: fibronectin deposition inhibition; AH1F fibroblasts, Alexa488-fibronectin deposition fluorescence, overnight; inhibition, % at 12.6 µM; 350,000 tested, 0.086% active; AID 743247;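 active = mean inhibition across replicates of 30% or more, regardless of how many single replicates reach that level; inconclusive = mean under 30% yet at least half of replicates reach 30%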;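 also: positive control wells lacked labelled fibronectin entirely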
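Material – AH1F fibroblast monolayer, labelled fibronectin deposition · Reagent – labelled fibronectin 24 nM · Timing – 1 h adhesion, overnight exposure · Measured by – fluorescence at 485 nm excitation, 525 nm emission · Read-out – inhibition of fibronectin deposition signal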
DENV2 CPE rescue: DENV2-induced cell death inhibition; DENV2-infected cells, cytopathic effect rescue, plate reader; CPE inhibition, % at 9.99 µM; 350,000 tested, 1.7% active; in the data active = CPE inhibition above about 20%, passing the limit was not always enough; inconclusive = no clear call, values can overlap the other calls; tested in BHK-21 cells;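 also: 0% = median of neutral control wells and 100% = median of positive control wells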
* hit, by the source's call; ? = inconclusive; / = no result given; [ ] = another dose, or the depositor's remark. Shown are actives, neighbours in structure and some others; about 3.5% of the full set was active somewhere.

SMILES | PGC1a acetyl inh | HIV Env fusion | PglD DTNB | rRNA inh HTS | FN deposition inh | DENV2 CPE rescue
CC(C)(C)C1c2[nH]c3ccccc3c2CCN1CCCn1cccn1 (stereo not drawn) | -4.7 | 14.8 | 1.8 | / | 1.0 | /
COc1ccc(C2/C=C\CN(C(=O)Nc3ccccc3)CC(=O)N2Cc2ccc(F)cc2)cc1 (stereo not drawn) | 0.0 | 14.5 | -1.0 | -27.1* | -2.5 | -2.7
C[C@@H]1CN([C@@H](C)CO)C(=O)c2cc(NC(=O)Nc3ccc(C(F)(F)F)cc3)ccc2O[C@@H](C)CCCCO[C@@H]1CN(C)C(=O)NC1CCCCC1 | 10.2 | -45.9[16.7 µM] | -1.3 | -0.4 | / | 59.6*
C[C@H](O)C#Cc1ccc2c(c1)O[C@@H](CN(C)C)[C@H](C)CN([C@H](C)CO)S2(=O)=O | -1.0 | -9.9[16.7 µM] | 1.7 | -2.5 | 48.1* | 12.8
CCOCCCNc1nc2c(c(=O)n(C)c(=O)n2C)n1CCCc1ccccc1 | 40.3* | 24.6 | -5.9 | / | -0.3 | /
Cc1ccccc1NC(=S)N(Cc1cccs1)C1CCCC1 | -2.1 | 8.7 | 2.4 | -24.0* | 6.7 | -9.7
COc1ccc(S(=O)(=O)Nc2ccc3c(c2)C(=O)N([C@H](C)CO)C[C@H](C)[C@@H](CN(C)S(C)(=O)=O)OCCCC[C@H](C)O3)cc1 | 19.8 | 19.8[16.7 µM] | -0.4 | -2.5 | / | 9.0
O=C(C[C@@H]1CC[C@@H]2[C@H](COC[C@H](O)CN2C(=O)c2cnccn2)O1)NCc1ccccc1 | 2.8 | / | -1.4 | -2.4 | -1.1 | -1.6
O=C(c1ccco1)N1CCN(c2ncnc3c2nnn3Cc2ccccc2Cl)CC1 | / | / | -3.5 | -27.7 | / | /
CCOc1ccc2c(c1)sc(N)[n+]2Cc1cc(C)cc2cccnc12 | -4.7 | 14.5 | -3.9 | / | 3.4 | /
COc1ccc2c3c(n(C)c2c1)[C@@H](CO)N(C(=O)c1cccc(F)c1)CC31CN(C(=O)c2cccc(F)c2)C1 | -0.2 | / | / | -4.0 | 3.2 | 34.2*
Cc1c(N(C)C)c(=O)n(-c2ccccc2)n1C | -30.4 | / | -3.7 | 5.7 | / | 51.1*
CN(Cc1ccccc1)C(=O)c1[nH]cnc1C(=O)NCc1ccccc1 | / | 14.6 | 2.5 | -28.3* | 2.4 | 0.1
C/C=C/c1ccc([C@H]2[C@@H](CO)N(C(=O)C3CC3)[C@@H]2CN(CC)C(C)=O)cc1 | 0.2 | / | 1.6 | -1.6 | -24.6 | -10.7
C[C@H](CO)N1C[C@H](C)[C@@H](CN(C)C)Oc2cc(/C=C/c3ccccc3)ccc2S1(=O)=O | -13.3 | 2.1[16.7 µM] | -1.3 | 0.2 | 0.9 | 8.1
C[n+]1cc2c3c(ccc2c2ccc4cc5c(cc4c21)OCO5)OCO3 | / | 110.3* | / | / | 52.2* | 0.4
CCCCn1nc(C(=O)Nc2ccc3c(c2)OCO3)c2ccccc2c1=O | 13.8 | ? | 5.9 | -5.4 | -2.7 | 36.2*
COC(=O)Cc1c(O)ccn(Cc2ccc(Cl)c(Cl)c2)c1=O | 4.1 | 11.5 | / | -21.1* | 5.3 | 5.0
CCOC(=O)C1CCN(c2ncnc3nc[nH]c23)CC1 | -1.4 | -3.2 | 2.9 | -6.7 | -3.7 | -6.4
Cc1cccc(COC[C@H](Cc2ccccc2)N2CCN(C(=O)c3cc(Cl)cc(Cl)c3)CCC2=O)c1 | / | 91.9* | / | 11.6 | 11.6 | -10.0
CN1CCN(C(c2ccccc2)c2nnnn2Cc2ccccc2)CC1 (stereo not drawn) | -1.2 | / | 2.8 | / | / | /
O=C(O)/C=C/c1cnc[nH]1 | 106.0* | / | 1.2 | 3.8 | -7.7 | 12.3
C[C@@H]1CN([C@@H](C)CO)S(=O)(=O)c2ccc(-c3ccccc3)cc2O[C@@H]1CN(C)CC1CC1 | -4.4 | 1.2[16.7 µM] | -1.6 | 4.0 | -15.7 | 18.6
Cc1ccc2[nH]c3c(N4CCc5ccccc5C4)ncnc3c2c1 | -2.1 | 81.3* | 0.0 | / | 9.2 | /
COC(=O)c1cc2oc3ccccc3c2n1Cc1ccccn1 | / | / | -2.0 | -44.0* | / | /
SMILES | PGC1a acetyl inh | HIV Env fusion | PglD DTNB | rRNA inh HTS | FN deposition inh | DENV2 CPE rescue
C/C=C/c1ccc2c(c1)O[C@@H](CN(C)C(=O)C1CCOCC1)[C@@H](C)CN([C@H](C)CO)S2(=O)=O | 1.1 | 15.9[16.7 µM] | -4.1 | -2.0 | 7.0 | -2.7
CC(C)OCCCNc1ncnc2c1[nH]c1ccccc12 | -1.1 | 77.9* | -0.8 | / | -4.2 | /
Cn1nc(C(C)(C)C)c([N+](=O)[O-])c1C(=O)Nc1ccc(Br)cc1 | / | 4.0 | / | -26.0* | -2.4 | -4.8
O=C(C[C@H]1CC[C@H](NC(=O)Cc2cccnc2)[C@H](CO)O1)Nc1ccccc1 | 1.3 | / | / | -0.1 | / | 3.7
Cn1c(=O)c2c(nc(NCCc3ccccc3)n2Cc2ccc(F)cc2)n(C)c1=O | -4.8 | 25.4 | -0.6 | 0.1 | 0.2 | 2.2
O=C(COc1ccc(Cl)cc1Cl)OCC(=O)N1CCCc2ccccc21 | / | 16.1 | / | 0.6 | -0.2 | 10.7
COc1ccccc1N1CCN(Cc2cnc3ccc(Cl)cn23)CC1 | -0.7 | 7.9 | -3.4 | 3.1 | 2.0 | 32.0*
CSC1=C(C#N)C(c2ccccc2C)C(C#N)=C(N)N1 (stereo not drawn) | 7.0 | 61.7* | -2.3 | / | / | /
O=C(COC(=O)c1cc(=O)[nH]c2ccccc12)Nc1cccc(S(=O)(=O)N2CCOCC2)c1 | -4.7 | -1.7 | 3.0 | -17.1* | 5.1 | 0.9
CCCNC(=O)C1(C)CCCN(Cc2ccc(Cl)cc2)C1 (stereo not drawn) | 9.3 | -120.9 | 5.5 | 3.5 | / | 0.7
CCOC1=C2[C@@H](CN(S(=O)(=O)c3ccccc3C)[C@H]2c2ccc(Cl)cc2)[C@H]2C(=O)N(c3ccccc3)C(=O)[C@H]2C1 | -8.3 | 20.5 | -0.2 | 14.6 | -9.4 | -9.7
Cc1cccc(NC(=O)c2cc3n(n2)C(C(F)(F)F)CC(c2ccc4c(c2)OCO4)N3)c1 (stereo not drawn) | / | 106.2* | / | / | -5.1 | /
C[C@H]1CCCCO[C@@H](CN(C)C(=O)Nc2ccccc2)[C@@H](C)CN([C@@H](C)CO)C(=O)c2cc(NC(=O)Nc3ccc(C(F)(F)F)cc3)ccc2O1 | -1.7 | / | / | 2.7 | / | 36.5*
S=c1nc[nH]c2c1[nH]c1ccc(Cl)cc12 | -1.5 | 68.5* | / | 2.9 | -9.0 | 15.9
CC(=O)N1c2c(cc(Br)cc2S(=O)(=O)NCc2cccnc2)CC1C (stereo not drawn) | 0.2 | -71.3 | -2.6 | / | 2.1 | /
Cc1cc(SCC(=O)c2ccccc2)n2ncc(-c3ccccc3)c2n1 | / | -13.9 | / | -51.2* | -1.1 | -4.0
Cc1ccc(-c2ccc3c(c2)O[C@@H](CN(C)Cc2cncnc2)[C@@H](C)CN([C@H](C)CO)S3(=O)=O)cc1 | 0.3 | 18.7[16.7 µM] | 1.2 | -6.1 | / | -0.1
